Source: ChEMBL document CHEMBL1781959, “Synthesis and in vitro antitumor activity of substituted quinazoline and quinoxaline derivatives: search for anticancer agent” (Eur J Med Chem, 2011)

Columns and labels:
[1] = tested on: SF-268; assay: Growth inhibition of human SF268 cells after 48 hrs by SRB assay; assay type: functional; conditions: SF-268, 48 h
In short: (§1)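 NCI 60-panel five-dose assay at 0.01, 0.1, 1, 10 and 100 μM. Cells in RPMI 1640 with 5% FBS and 2 mM L-glutamine, preincubated 24 h, with time-zero plates TCA-fixed. Drug exposure 48 h at 37 °C. Read by SRB staining at 515 nm. GI50 is the concentration where [(Ti−Tz)/(C−Tz)]×100 = 50, taken from log concentration versus % growth curves.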

[2] = tested on: SK-MEL-5; assay: Growth inhibition of human SK-MEL-5 cells after 48 hrs by SRB assay; assay type: functional; conditions: SK-MEL-5, 48 h
In short: (§2)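 NCI-60 panel cells grown in RPMI 1640 with 5% FBS and 2 mM L-glutamine, then seeded at 5000–40,000 cells/well by doubling time and preincubated for 24 h. Compound in DMSO was tested either at 10^-5 M alone or at 0.01–100 μM in five doses, for 48 h at 37 °C. Cells were fixed with cold TCA (10% final), stained with SRB, and read at 515 nm. GI50 was taken from % growth relative to time-zero and control wells.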

[3] = tested on: SF-268; assay: Cytotoxicity against human SF268 cells after 48 hrs by SRB assay; assay type: cell-based; conditions: sf-268, 48 h
In short: (§3)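 NCI-60 five-dose screen in RPMI 1640 with 5% FBS and 2 mM L-glutamine; 5000–40,000 cells/well, 24 h pre-incubation. DMSO stocks diluted to 0.01, 0.1, 1, 10 and 100 μM final; 48 h at 37 °C, 5% CO2. Fixed with TCA (10% final adherent, 16% suspension), stained with 0.4% SRB, A515. GI50, TGI and LC50 taken from time-zero, control and test absorbances.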

[4] = tested on: U-251; assay: Growth inhibition of human U251 cells after 48 hrs by SRB assay; assay type: functional; conditions: U-251, 48 h; in short: as §2
[5] = tested on: CAKI-1; assay: Growth inhibition of human Caki1 cells after 48 hrs by SRB assay; assay type: functional; conditions: CAKI-1, 48 h; in short: as §1
[6] = tested on: OVCAR-5; assay: Growth inhibition of human OVCAR5 cells after 48 hrs by SRB assay; assay type: functional; conditions: OVCAR-5, 48 h; in short: as §1
[7] = tested on: HCT-116; assay: Cytotoxicity against human HCT116 cells after 48 hrs by SRB assay; assay type: cell-based; conditions: hct-116, 48 h; in short: as §3
[8] = tested on: UACC-62; assay: Growth inhibition of human UACC62 cells after 48 hrs by SRB assay; assay type: functional; conditions: UACC-62, 48 h; in short: as §2
[9] = tested on: NCI-H23; assay: Growth inhibition of human NCI-H23 cells after 48 hrs by SRB assay; assay type: functional; conditions: NCI-H23, 48 h; in short: as §1
[10] = tested on: COLO 205; assay: Cytotoxicity against human COLO205 cells after 48 hrs by SRB assay; assay type: cell-based; conditions: colo 205, 48 h; in short: as §3
[11] = tested on: NCI-H322M; assay: Cytotoxicity against human NCI-H322M cells after 48 hrs by SRB assay; assay type: cell-based; in short: as §3
[12] = tested on: M14; assay: Cytotoxicity against human M14 cells after 48 hrs by SRB assay; assay type: cell-based; conditions: m14, 48 h; in short: as §3
[13] = tested on: MOLT-4; assay: Growth inhibition of human MOLT4 cells after 48 hrs by SRB assay; assay type: functional; conditions: MOLT-4, 48 h; in short: as §1
[14] = tested on: KM12; assay: Cytotoxicity against human KM12 cells after 48 hrs by SRB assay; assay type: cell-based; conditions: km12, 48 h; in short: as §3
[15] = tested on: DU-145; assay: Growth inhibition of human DU145 cells after 48 hrs by SRB assay; assay type: functional; conditions: DU-145, 48 h; in short: as §1
[16] = tested on: T47D; assay: Cytotoxicity against human T47D cells after 48 hrs by SRB assay; assay type: cell-based
In short: (§4)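 NCI-60 five-dose screen. Cells grown in RPMI 1640 with 5% FBS and 2 mM L-glutamine and pre-incubated 24 h; a time-zero plate is TCA-fixed. Drug added at 0.01, 0.1, 1, 10 and 100 µM (DMSO stock) for 48 h at 37 °C, 5% CO2. Fixed with cold TCA (10% final for adherent, 16% for suspension cells), stained with 0.4% SRB, A515. GI50, TGI and LC50 taken from dose-response curves.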

[17] = tested on: M14; assay: Growth inhibition of human M14 cells after 48 hrs by SRB assay; assay type: functional; conditions: M14, 48 h; in short: as §1
[18] = tested on: MDA-MB-231; assay: Growth inhibition of human MDA-MB-231 cells after 48 hrs by SRB assay; assay type: functional; conditions: MDA-MB-231, 48 h; in short: as §1
[19] = tested on: UACC-257; assay: Growth inhibition of human UACC257 cells after 48 hrs by SRB assay; assay type: functional; conditions: UACC-257, 48 h; in short: as §2
[20] = tested on: MDA-MB-468; assay: Growth inhibition of human MDA-MB-468 cells after 48 hrs by SRB assay; assay type: functional; conditions: MDA-MB-468, 48 h; in short: as §1
[21] = tested on: A498; assay: Growth inhibition of human A498 cells after 48 hrs by SRB assay; assay type: functional; conditions: A498, 48 h; in short: as §1
[22] = tested on: DU-145; assay: Cytotoxicity against human DU145 cells after 48 hrs by SRB assay; assay type: cell-based; conditions: du-145, 48 h; in short: as §3
[23] = tested on: OVCAR-4; assay: Cytotoxicity against human OVCAR4 cells after 48 hrs by SRB assay; assay type: cell-based; conditions: ovcar-4, 48 h; in short: as §3
[24] = tested on: HCC 2998; assay: Growth inhibition of human HCC2998 cells after 48 hrs by SRB assay; assay type: functional; conditions: HCC 2998, 48 h; in short: as §1
[25] = Growth inhibition of human […] cells after 48 hrs by SRB assay; assay type: functional; in short: as §1
[26] = tested on: A498; assay: Cytotoxicity against human A498 cells after 48 hrs by SRB assay; assay type: cell-based; conditions: a498, 48 h; in short: as §3
[27] = tested on: UACC-62; assay: Cytotoxicity against human UACC62 cells after 48 hrs by SRB assay; assay type: cell-based; conditions: uacc-62, 48 h; in short: as §4
[28] = tested on: PC-3; assay: Cytotoxicity against human PC3 cells after 48 hrs by SRB assay; assay type: cell-based; conditions: pc-3, 48 h; in short: as §3
[29] = tested on: RXF 393; assay: Growth inhibition of human RXF393 cells after 48 hrs by SRB assay; assay type: functional; conditions: RXF 393, 48 h; in short: as §1
[30] = tested on: SF-539; assay: Cytotoxicity against human SF539 cells after 48 hrs by SRB assay; assay type: cell-based; conditions: sf-539, 48 h; in short: as §3
[31] = tested on: MDA-MB-231; assay: Cytotoxicity against human MDA-MB-231 cells after 48 hrs by SRB assay; assay type: cell-based; conditions: mda-mb-231, 48 h; in short: as §3
[32] = tested on: SN12C; assay: Growth inhibition of human SN12C cells after 48 hrs by SRB assay; assay type: functional; in short: as §2
[33] = tested on: NCI/ADR-RES; assay: Growth inhibition of human NCI/ADR-RES cells after 48 hrs by SRB assay; assay type: functional; in short: as §1
[34] = tested on: IGROV-1; assay: Growth inhibition of human IGROV1 cells after 48 hrs by SRB assay; assay type: functional; conditions: IGROV-1, 48 h; in short: as §1

O=c1c2ccccc2nc(-c2ccco2)n1/N=C/c1ccccc1Cl
GI50 [1]: 6.84 µM
TGI [1]: > 100 µM
GI50 [2]: 5.56 µM
TGI [2]: 31.8 µM
LC50 [3]: > 100 µM
GI50 [4]: 4.12 µM
TGI [4]: 32.3 µM
GI50 [5]: 7.99 µM
TGI [5]: 34.8 µM
GI50 [6]: 5.12 µM
TGI [6]: > 100 µM
LC50 [7]: > 100 µM
GI50 [8]: 6.38 µM
TGI [8]: > 100 µM
GI50 [9]: 7.87 µM
TGI [9]: > 100 µM
LC50 [10]: > 100 µM
LC50 [11]: > 100 µM
LC50 [12]: > 100 µM
GI50 [13]: > 100 µM
TGI [13]: > 100 µM
LC50 [14]: > 100 µM
GI50 [15]: 4.38 µM
TGI [15]: > 100 µM
LC50 [16]: > 100 µM
GI50 [17]: 10.8 µM
TGI [17]: > 100 µM
GI50 [18]: 3.13 µM
TGI [18]: 7.84 µM
GI50 [19]: 8.34 µM
TGI [19]: > 100 µM
GI50 [20]: 9.96 µM
TGI [20]: > 100 µM
GI50 [21]: 5.76 µM
TGI [21]: 16.7 µM
LC50 [22]: > 100 µM
LC50 [23]: > 100 µM
GI50 [24]: 5.68 µM
TGI [24]: > 100 µM
GI50 [25]: > 100 µM
TGI [25]: > 100 µM
LC50 [26]: > 100 µM
LC50 [27]: > 100 µM
LC50 [28]: > 100 µM
GI50 [29]: 11.6 µM
TGI [29]: 42.6 µM
LC50 [30]: > 100 µM
LC50 [31]: > 100 µM
GI50 [32]: 4.89 µM
TGI [32]: > 100 µM
GI50 [33]: 2.45 µM
TGI [33]: 8.78 µM
GI50 [34]: 6.12 µM
TGI [34]: > 100 µM
